Source: article PMC4130767 (Bioorganic & medicinal chemistry letters, 2014)

Test system: serine hydrolases in the HeLa cell membrane protein fraction
Test: ABPP-SILAC identification of serine hydrolase targets in cells
Format: cell-based
Conditions: 20 μM, 4 h, FP-biotin probe
Method in brief: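 Intact HeLa cells were cultured with test compound at 20 μM or DMSO control for 4 h. Membrane proteins were then isolated and labelled with FP-biotin probe for ABPP-SILAC. The read-out is the light/heavy ratio per serine hydrolase: 1 means no inhibition and 0 means complete inhibition. Two independent replicates were run.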

Row | Compound | selectivity/sensitivity profile against serine hydrolases
1 | N#Cc1cnn(C(=O)N2CCCCC2)c1 [compound 12] | more sensitive nature
2 | O=C(N1CCCCC1)n1cccn1 [compound 10] | more selective nature
